tim10-1 inh: growth inhibitors of tim10-1 mutant yeast, primary screen, luminescence, uHTS; S. cerevisiae tim10-1 ts strain growth, BacTiter-Glo, 24 h; inhibition, % at 20 µM; 2.2% of 330,000 active; AID 463190, 2010;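 active = inhibition of at least 40%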;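 note: mutant grown at 25 °C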
TIM10 inh: growth inhibitors of isogenic TIM10 control yeast, primary screen, counter-screen for tim10-1 yeast inhibitor project, luminescence, uHTS. inhibition, % at 10 µM. S. cerevisiae TIM10 strain growth, BacTiter-Glo luminescence, 24 h. 1.4% of 330,000 active. AID 463195, 2010;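 active = inhibition of 40% or more at the single tested concentration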;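 note: wild-type TIM10 isogenic control strain grown at permissive 25 °C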
tim23-1 inh: growth inhibitors of tim23-1 mutant yeast, primary screen, luminescence, uHTS; S. cerevisiae tim23-1 growth, BacTiter-Glo luminescence, 24 h; 1.3% of 330,000 active; inhibition, % at 20 µM; AID 463212, 2010;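 active = growth inhibition of the mutant yeast at or above 50%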;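 note: temperature-sensitive mutant grown at 25 °C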
UPR CHOP act: activators of apoptotic CHOP UPR arm, primary screen, cell-based, CHO-CHOP luciferase reporter, luminescence, uHTS | UPR activation; percent of tunicamycin response over DMSO baseline | activation, % at 10 µM | 0.34% of 330,000 active | AID 449763, 2010;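 active = at 10 µM dose, activation of 40% or more, normalized to positive control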
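Material: CHO-CHOP cells, stable luciferase reporter of PERK-eIF2a-CHOP signalling; quantity: 500 reporter cells seeded per well; buffer or medium: F12 medium containing 10% fetal bovine serum; compound: one dose, 10 µM in 0.5% DMSO; incubation: 6 h compound treatment, 37 °C; measured by: Steady-Glo luciferase luminescence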
UPR XBP1 act: activators of adaptive XBP1 UPR arm, primary screen, cell-based, CHO-XBP1 luciferase reporter, luminescence, uHTS; 0.33% of 330,000 active; IRE1-XBP1 UPR activation; percent of tunicamycin response, DMSO as zero; AID 463104, 2010; activation, % at 20 µM;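 active = versus positive control, 20 µM dose yields 30% or more activation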
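Test system: CHO-XBP1 luciferase reporter cells | Buffer or medium: Serum-containing F12 medium, 10% FBS | Schedule: 6 h compound exposure at 37 °C, 5% CO2 | Detection: Steady-Glo luciferase glow luminescence, 10 min after reagent addition | Read-out basis: Activation, % of tunicamycin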
TIM10 conf: growth inhibitors of wild-type TIM10 yeast, confirmation, counter-screen for tim10-1 synthetic lethality project, single concentration, luminescence, S. cerevisiae; shares compounds with TIM10 inh; S. cerevisiae tim10 strain growth, BacTiter-Glo luminescence, 24 h; inhibition, % at 10 µM; 63% of 4,600 active;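 active = inhibition of yeast growth at or above a set limit in either of two replicates at 10 µM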; note: this counterscreen used the strain with wild-type TIM10
tim23-1 conf: tim23-1 mutant yeast growth inhibitors, confirmation, luminescence, single concentration. inhibition, % at 20 µM. S. cerevisiae tim23-1 growth, BacTiter-Glo luminescence, 24 h. 83% of 4,400 active. shares compounds with tim23-1 inh;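 active = inhibition above about 39% in either of two replicate wells at 20 µM, limit read from the data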;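 note: temperature-sensitive tim23-1 mutant grown at 25 °C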
Of the large screens only hits and unclear results are named; the others gave an inactive call (follow-up assays come after a bar, where shown). A selection: hits, their analogues and other compounds. The true share with any hit is near 3.9%.

COCCN(C(=O)COC(=O)c1nc(Cl)ccc1Cl)c1c(N)n(Cc2ccccc2)c(=O)[nH]c1=O	none
Cc1cccc(-c2ccc3ncnc(NCc4cccs4)c3c2)c1	none
NS(=O)(=O)c1ccc(CCNS(=O)(=O)c2ccc(Cl)s2)cc1	none
COc1ccccc1C(=O)Nc1ccc(S(=O)(=O)N2CCCC2)cc1	none
CN1CCN(c2ccc(S(=O)(=O)N3CCOCC3)cc2NC(=O)Cc2ccccc2F)CC1	none
COc1ccc(/C=C/C(=O)NC2CC3CCC2C3)cc1 (centres undefined)	none
O=C(Nc1ccc(N2CCN(c3ncccc3C(F)(F)F)CC2)nc1)c1cccs1	TIM10 inh 45, tim23-1 inh 67 | TIM10 conf 53 | tim23-1 conf 82
Cc1ccc2c(c1)COc1c3ccc(C(=O)NCC4CC4)cc3nn1-2	TIM10 inh 41, tim23-1 inh 61 | TIM10 conf 31 | tim23-1 conf 54
N/C(CN1CCCC1=O)=N\OC(=O)c1ccc(Cl)cc1	none
O=C1c2ccccc2[C@@H]2C[C@@H](O)[C@H](Nc3cccc(Cl)n3)CCN12	none
CN(CC(=O)NCCc1ccc(S(N)(=O)=O)cc1)CC(=O)Nc1cccc(F)c1	none
CCOc1ccc(-c2n[nH]c(=S)c3ccccc23)cc1	none
CCC(Oc1ccccc1)C(=O)N(C)CC(=O)N(CC(C)C)c1c(N)n(CC(C)C)c(=O)[nH]c1=O (centres undefined)	none
Cc1ccccc1-c1nc2cc(NC(=O)C3CC3)ccc2o1	TIM10 inh 63, tim23-1 inh 71 | TIM10 conf 54 | tim23-1 conf 75
COc1ccc(-c2coc3cc4oc(=O)cc(C)c4cc23)cc1F	none
C=C1SC(Nc2c(C)cc(C)cc2C)=NC12CCCCC2	TIM10 inh 45, tim23-1 inh 65 | TIM10 conf 39 | tim23-1 conf 63
O=C1Nc2ccccc2/C1=C/c1ccccc1F	TIM10 inh 56, tim23-1 inh 53 | TIM10 conf 57 | tim23-1 conf 45
O=C(Nc1ccc2oc(-c3ccccc3F)nc2c1)c1ccc2c(c1)OCCO2	TIM10 inh 46, tim23-1 inh 60 | TIM10 conf 36 | tim23-1 conf 70
O=C1/C(=C/c2ccc(O)cc2)COc2ccccc21	TIM10 inh 46, tim23-1 inh 78 | TIM10 conf 36 | tim23-1 conf 50
Clc1ccc(-c2ccc(CN3CCCCC3)o2)cc1	none
Cc1cccc(/C(N)=N/OC(=O)c2ccc(F)cc2)c1	TIM10 inh 73, tim23-1 inh 70 | TIM10 conf 80 | tim23-1 conf 45
COc1ccccc1C(=O)NCCC(=O)N1CCN(S(=O)(=O)c2ccccc2C(F)(F)F)CC1	none
CN1CCN(S(=O)(=O)c2ccc(SCCOc3ccc(Cl)cc3)nc2)CC1	TIM10 inh 65, tim23-1 inh 61 | TIM10 conf 69 | tim23-1 conf 39
NC(=O)c1cc(Br)cc(C2CCCCC2)c1O	TIM10 inh 53, tim23-1 inh 65 | TIM10 conf 76 | tim23-1 conf inactive
COc1ccc(-c2cc(C(=O)N3CCN(Cc4ccccc4)CC3)no2)cc1OC	none
Cc1ccc2c(c1)COc1c3ccc(C(=O)O)cc3nn1-2	none
O=C(Nc1ccc(N2CCOCC2)nc1)c1cccs1	TIM10 inh 55, tim23-1 inh 50 | TIM10 conf 43 | tim23-1 conf 68
Oc1ccc(Br)cc1-c1cc(-c2ccccc2Cl)[nH]n1	none
Cc1ccc([N+](=O)[O-])cc1-c1ccc(/C=N/NC(=O)c2cc3c(ccc4ccccc43)o2)o1	none
CCOC(=O)c1sc2ccccc2c1OC(=O)c1ccccc1OC	TIM10 inh 49, tim23-1 inh 54 | TIM10 conf 44 | tim23-1 conf 50
C[C@@H]1COC(=O)[C@H](CC(=O)OC(C)(C)C)C/C=C\C[C@@H](CC(=O)NCCO)C(=O)N1	none
CC(CN1CCOCC1)OC(=O)c1ccc2c(c1)OCCO2 (centres undefined)	TIM10 inh 41, tim23-1 inh 72 | TIM10 conf inactive | tim23-1 conf 47
CC(=O)Nc1ccc(S(=O)(=O)NC(C)C(=O)NCC(c2ccco2)N(C)C)cc1 (centres undefined)	none
Cc1ccnc(Nc2nc(-c3ccc(O)cc3)cs2)c1	none
CC(C)(C)c1ccc(S(=O)(=O)N2CCC(c3nc4ccc(Cl)cc4[nH]3)CC2)cc1	TIM10 inh 50, tim23-1 inh 64 | TIM10 conf 56 | tim23-1 conf inactive
O=C(N/N=C/c1c(O)ccc2ccccc12)c1cccc(C(F)(F)F)c1	TIM10 inh 43, tim23-1 inh 56 | TIM10 conf inactive | tim23-1 conf 44
Cc1occc1C(=O)Nc1ccc(S(N)(=O)=O)cc1	none
O=C1CCCCCN1Sc1ccccc1	TIM10 inh 51, tim23-1 inh 58 | TIM10 conf 35 | tim23-1 conf inactive
CCOC(=O)c1sc(NC(=O)c2sccc2C)cc1C	TIM10 inh 74, tim23-1 inh 50 | TIM10 conf 62 | tim23-1 conf 71
O=C(COC(=O)Cc1ccc(Cl)cc1)NC1CCCC1	none
O=C(Nc1ccc(Cc2ccncc2)cc1)c1cccc([N+](=O)[O-])c1	none
COc1cccc(C(=O)NCC(=O)N2CCC3(CC2)NCCc2[nH]cnc23)c1	none
O=C(O)CNC(=O)c1ccc(NC(=O)/C(=C/c2ccccc2)NC(=O)c2ccco2)cc1	none
CC(C)(C)n1nc(-c2ccc(Cl)cc2)c2c(N)ncnc21	TIM10 inh 50, tim23-1 inh 63 | TIM10 conf 47 | tim23-1 conf 62
Cc1ccc([N+](=O)[O-])cc1S(=O)(=O)Nc1ccc(C(=O)N2CCN(C(=O)c3ccco3)CC2)cc1	none
C=CCC1(C#N)C(SC)=NC2=C(C(=O)CC(C)(C)C2)C1c1ccc(Br)cc1 (centres undefined)	TIM10 inh 44, tim23-1 inh 55 | TIM10 conf 32 | tim23-1 conf 43
O=Cc1ccccc1OCCOc1ccc([N+](=O)[O-])cc1	TIM10 inh 76, tim23-1 inh 58 | TIM10 conf 68 | tim23-1 conf 90
CC(C)(C)n1nc(-c2ccc(F)cc2)c2c(N)ncnc21	TIM10 inh 69, tim23-1 inh 73 | TIM10 conf 51 | tim23-1 conf 61

Screens from PubChem BioAssay.
